High-throughput results deposited in PubChem by Johns Hopkins Ion Channel Center.
MrgX1 antag = blocks BAM8-22 activation of human MrgX1 receptor; Q96LB2; B-score at 10 µM; MRGX1-HEK293 calcium flux, Fluo-4, BAM8-22 antagonism; stronger effect = lower value; actives 1.3% (n = 310,000);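 active means calcium-response B-score plate-corrected more than 3 library SD below zero, starting fluorescence within 5 deviations, no agonist response on first addition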;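 further: peak minus trough fluorescence over baseline after final BAM8-22 challenge near maximal dose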
Target sequence (Q96LB2 whole entry, looked up): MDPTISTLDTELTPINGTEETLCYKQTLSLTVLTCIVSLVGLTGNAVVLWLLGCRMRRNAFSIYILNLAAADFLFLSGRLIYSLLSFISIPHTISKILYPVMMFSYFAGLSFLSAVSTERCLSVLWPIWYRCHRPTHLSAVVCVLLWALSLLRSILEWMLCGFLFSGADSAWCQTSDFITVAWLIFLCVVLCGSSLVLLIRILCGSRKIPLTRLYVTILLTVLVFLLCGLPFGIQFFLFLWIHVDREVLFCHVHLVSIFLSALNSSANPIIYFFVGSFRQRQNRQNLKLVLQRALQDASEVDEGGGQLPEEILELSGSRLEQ
RGS4 block = inhibitors of human RGS4; P49798; HEK293 M3R/RGS4 inducible, Fluo-4 calcium flux; stronger effect = higher value; triggered by carbachol at its EC20; B-score at 10 µM; actives 0.45% (n = 310,000); AID 463165;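 active means B-score, a plate-corrected calcium signal, over three deviations above library mean, with baseline fluorescence within five deviations of library mean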;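 further: RGS4 expression induced by doxycycline in cells with stable M3 receptor; B-score is computed from the integrated fluorescence ratio over baseline after carbachol; higher B-score means a larger calcium signal and so more RGS4 inhibition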
Target sequence (P49798 whole entry, looked up): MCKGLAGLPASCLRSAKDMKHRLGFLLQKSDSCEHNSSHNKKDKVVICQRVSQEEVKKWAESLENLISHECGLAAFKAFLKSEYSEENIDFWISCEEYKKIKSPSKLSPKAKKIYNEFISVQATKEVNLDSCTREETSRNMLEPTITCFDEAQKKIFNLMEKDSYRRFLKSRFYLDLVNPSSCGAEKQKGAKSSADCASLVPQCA
RGS4 pot = RGS4 potentiation or activation; HEK293 M3R/inducible RGS4, carbachol calcium flux Fluo4; stronger effect = lower value; B-score at 10 µM; actives 0.92% (n = 310,000); AID 463111;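 active means B-score of the integrated calcium signal more than 4 SD below the library mean, with starting fluorescence not abnormally high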;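 further: negative B-score means reduced calcium response which marks RGS4 activation or potentiation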
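test system = HEK293 cells with stable M3R and inducible RGS4 | schedule = recording 10 s baseline at 1 Hz, 100 s post-agonist | technique = Fluo4-AM (2 µM) calcium-flux fluorescence, kinetic read | measure = Agonist-evoked peak-minus-minimum fluorescence over baseline, integrated ratio, B score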
MrgX1 agonist = activates human MrgX1 receptor signaling | MrgX1-HEK293 cells, Fluo-4 calcium fluorescence, agonist mode; stronger effect = higher value | actives 0.44% (n = 310,000) | B-score at 10 µM | Q96LB2;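 active means calcium response B-score plate-corrected fluorescence ratio at least 3 library SD, with starting fluorescence B-score inside 5 SD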
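Test system: HEK293 cells stably expressing human MrgX1 receptor; Input: fifteen thousand cells per well; Dosing: compound delivered in addition one of three; Schedule: overnight seeding, then 1 h dark dye loading; Technique: Fluo-4 NW calcium fluorescence; Measure: B-scored fluorescence response ratio; Controls: positive and negative controls per plate.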
MrgX1 PAM = human MrgX1 positive allosteric modulation, primary screen; MrgX1-HEK293, Fluo-4 calcium flux, FDSS; stronger effect = higher value; B-score at 10 µM; actives 0.63% (n = 310,000);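 active means plate-corrected calcium response at least 3 library SD above typical, normal starting fluorescence, not activating the receptor alone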;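 further: compound read alongside a low EC10 to EC30 dose of BAM8-22 agonist; peak minus trough fluorescence over baseline measured at the second addition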
An asterisk follows results filed as active; i = inactive; . = no result shown. A selection: hits, their analogues and other compounds. The true share with any hit is near 3.5%.

SMILES | MrgX1 antag | RGS4 block | RGS4 pot | MrgX1 agonist | MrgX1 PAM
COC(=O)/C(=C/c1cn(C)c2ccccc12)[N+](=O)[O-] | . | 11.8* | i | . | .
CCC[C@H]1COCCS(=O)(=O)N1Cc1ccccc1F | i | i | i | i | i
CC(=O)c1ccc(N2CCN(C(=O)c3cc(-c4ccncc4)nc4ccc(Cl)cc34)CC2)cc1 | i | i | -7.36* | i | i
O=C(COC(=O)/C=C/c1ccc([N+](=O)[O-])cc1)NCc1ccccc1 | i | i | i | i | i
COc1cc(/C=C(/C#N)C(=O)NC(C)c2ccccc2)cc(OC)c1O (configuration not stated) | i | i | i | 58.5* | i
c1ccc(-c2nc(N3CCOCC3)cc(N3CCOCC3)n2)cc1 | i | i | i | i | i
CC1CCN(c2ccccc2NC(=O)c2cc3ccccc3o2)CC1 | i | i | -7.41* | i | i
CCc1noc(C)c1C(=O)N1CCN(S(=O)(=O)c2ccc(Br)cc2)CC1 | i | i | i | i | i
Cc1c(Cl)cccc1NC(=S)N1CCC(N(C)CC2CCCO2)CC1 (configuration not stated) | i | i | i | i | i
O=C(CCc1nnc(CCCCc2ccccc2)o1)NCCN1CCOC1=O | -5.33* | i | i | i | i
Cc1ccc(/C(C#N)=C\c2ccc(N3CCOCC3)o2)cc1 | i | i | i | i | i
Cc1ccnc(NC(=O)CCC(=O)N(CC(=O)NCCc2ccccc2)c2ccccc2F)c1 | i | i | i | i | i
NC(=O)c1ncn([C@@H]2O[C@H](CO)[C@@H](O)[C@H]2O)c1O | -9.03* | i | i | i | i
COCCNC(=O)C(c1ccc(C)o1)N(C(=O)C(=O)NC1CCCCC1)c1ccc(F)cc1 (configuration not stated) | i | i | i | i | i
O=C(O)c1ccccc1-c1ccccc1C(=O)Nc1ccccc1 | i | i | i | i | i
Cc1ccccc1N(CC(=O)NC1CCCCC1)C(=O)CNC(=O)c1cccs1 | i | i | i | i | i
CCOC(=O)CCc1c(C(=O)OCC)[nH]c(CC)c1C(=O)OCc1ccccc1 | i | i | -7.5* | i | i
CN1CCCCC1CCN1c2ccccc2Sc2ccc(S(C)=O)cc21 (configuration not stated) | i | i | -7.28* | i | i
O=C(c1ccc([N+](=O)[O-])cc1)N1CCSC1c1cccc(Cl)c1 (configuration not stated) | i | i | -7.53* | i | i
CC1=NN(c2ccccc2)C(=O)C1C(=O)c1ccc(Cl)cc1 (configuration not stated) | i | i | i | 32* | i
O=C(CSc1ccc(F)cc1)Nc1ccc2c(c1)C(=O)NC2=O | i | i | i | i | i
Cc1ccc(C)c(C(=O)COC(=O)CCCC(=O)Nc2cc(C(F)(F)F)ccc2Cl)c1 | -7.01* | i | i | i | i
COc1ccc(NS(=O)(=O)c2cn(C)cn2)cc1OC | i | i | i | i | i
COCCN(C(=O)COC(=O)CCc1ccccc1OC)c1c(N)n(Cc2ccccc2)c(=O)[nH]c1=O | -6.02* | i | i | i | i
Cc1cc(OCc2cc(C(=O)NCCN3CCCCC3CO)no2)cc(C)c1Cl (configuration not stated) | i | i | i | i | i
SMILES | MrgX1 antag | RGS4 block | RGS4 pot | MrgX1 agonist | MrgX1 PAM
Cn1cc(-c2cccc(C(F)(F)F)c2)cc(C#N)c1=O | i | i | i | i | i
Cc1ccc(C(=O)CSc2nc(O)cc(=O)[nH]2)cc1C | i | i | i | i | i
NC(=O)C1(N2CCCCC2)CCN(C(=S)Nc2ccc(F)c(Cl)c2)CC1 | i | i | i | i | i
O=C(O)C1=C[C@H](c2ccc(C(F)(F)F)cc2)C[C@H](OCCCCO)O1 | i | i | i | i | i
C=C[C@@]1(C)CC(=O)[C@]2(O)[C@@]3(C)[C@@H](O)CCC(C)(C)[C@@H]3[C@H](O)[C@H](OC(C)=O)[C@@]2(C)O1 | i | i | i | i | 10*
O=C(c1ccc(Cn2c(=O)[nH]c3ccccc3c2=O)cc1)N1CCN(c2ccccn2)CC1 | i | i | i | i | i
COC1=C(Nc2ccc(C)cc2)C(=O)c2ccccc2C1=O | i | i | i | i | 17.1*
CCCCC1CC(CSC(=N)N)OC1=O (configuration not stated) | i | i | i | i | i
CC(CN(C)C)CN1c2ccccc2CCc2ccccc21 (configuration not stated) | -4.88* | i | i | i | i
Cc1ccc2nc(Cl)c3nnnn3c2c1 | i | i | i | i | 8.74*
CCOC(=O)C1(CCOc2ccccc2)CCN(Cc2ccc(COC)o2)CC1 | i | i | i | 32.5* | i
Cc1cc(/C=C2\SC(=S)N(Cc3ccco3)C2=O)c(C)n1-c1ccccc1 | -4.52* | i | i | i | i
COC(=O)Cn1c(=NC(=O)c2sc3ccccc3c2Cl)sc2cc(S(N)(=O)=O)ccc21 | i | i | i | i | i
N#C/C(=C(/O)CCl)c1nc(-c2ccccc2)cs1 | -6.09* | i | i | i | i
CCS(=O)(=O)CCSC1OC(COC(C)=O)C(OC(C)=O)C(OC(C)=O)C1OC(C)=O (configuration not stated) | i | i | i | i | i
O=C(Nc1c2c(nn1-c1ccccc1)CS(=O)(=O)C2)c1ccccc1Br | i | i | i | i | i
